pEC50, pIC50: −log10 of the molar value. Activity calls are given as the source filed them. The rule behind the calls is not given here.
Experiments:
A549 [1] = assay: Antiproliferative activity against human A549 cells assessed as growth inhibition at 10 uM after 72 hrs by MTT assay relative to control; format: functional; conditions: for inhibition of growth at 10 µM: read-out: GI
Method in brief: (§1)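 Single-concentration MTT screen on MCF-7 and A549 cells grown in DMEM + 10% FBS. Cells at 3000–6000/well, cultured overnight, then given compound in buffer with 1% DMSO for 72 h. MTT (0.5 mg/mL) added for 4 h, formazan dissolved in DMSO, A570 read. Percent inhibition reported as the average ± S.D. of three independent measurements.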

A549 [2] = assay: Antiproliferative activity against human A549 cells assessed as growth inhibition at 1 uM after 72 hrs by MTT assay relative to control; format: functional; conditions: for inhibition of growth at 1 µM: read-out: GI; method in brief: as §1
MCF7 [3] = assay: Antiproliferative activity against human MCF7 cells assessed as growth inhibition at 10 uM after 72 hrs by MTT assay relative to control; format: functional; conditions: for inhibition of growth at 10 µM: read-out: GI; method in brief: as §1
MCF7 [4] = assay: Antiproliferative activity against human MCF7 cells assessed as growth inhibition at 1 uM after 72 hrs by MTT assay relative to control; format: functional; conditions: for inhibition of growth at 1 µM: read-out: GI; method in brief: as §1
Homo sapiens = species: Homo sapiens; assay: Inhibition of PDK (unknown origin) using RYHGHSMSDP as substrate at 1 uM after 30 mins by Kinase-Glo luminescent assay
HCT-116 = assay: Antiproliferative activity against human HCT-116 cells assessed as growth inhibition after 72 hrs by MTT assay; format: functional, cell-based; conditions: for pIC50: Homo sapiens, HCT-116, 72 h, read-out: IC50
Method in brief: (§2)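 MTT viability assay. Cancer lines seeded at 3000–6000 cells/well and L02 at 7000 cells/well, cultured overnight, then exposed to a full dose range for 72 h. MTT (0.5 mg/mL) added for 4 h, supernatant removed, formazan dissolved in DMSO, absorbance read at 570 nm. IC50 taken as the mean of three independent experiments. Cells grown in DMEM + 10% FBS, 37 °C, 5% CO2.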

PC-3 = assay: Antiproliferative activity against human PC3 cells assessed as growth inhibition after 72 hrs by MTT assay; format: functional, cell-based; conditions: for pIC50: Homo sapiens, PC-3, 72 h, read-out: IC50; method in brief: as §2
MCF7 [5] = assay: Antiproliferative activity against human MCF7 cells assessed as growth inhibition after 72 hrs by MTT assay; format: functional, cell-based; conditions: for pIC50: Homo sapiens, MCF7, 72 h, read-out: IC50; method in brief: as §2
A549 [6] = assay: Antiproliferative activity against human A549 cells assessed as growth inhibition after 72 hrs by MTT assay; format: functional, cell-based; conditions: for pIC50: Homo sapiens, A549, 72 h, read-out: IC50; method in brief: as §2
SH-SY5Y = assay: Antiproliferative activity against human SHSY-5Y cells assessed as growth inhibition after 72 hrs by MTT assay; format: functional, cell-based; conditions: for pIC50: Homo sapiens, SH-SY5Y, 72 h, read-out: IC50; method in brief: as §2
A-375 = assay: Antiproliferative activity against human A375 cells assessed as growth inhibition after 72 hrs by MTT assay; format: functional, cell-based; conditions: for pIC50: Homo sapiens, A-375, 72 h, read-out: IC50; method in brief: as §2
L02 = assay: Cytotoxicity against human L02 cells assessed as reduction in cell viability after 72 hrs by MTT assay; format: cell-based; conditions: for pIC50: Homo sapiens, L02, 72 h, read-out: IC50; method in brief: as §2
[7] = Inhibition of PDK (unknown origin) using RYHGHSMSDP as substrate after 30 mins by Kinase-Glo luminescent assay; set-up: species or system Homo sapiens

| Compound | inhibition (Homo sapiens) | inhibition of growth at 10 µM (A549 [1]) | inhibition of growth at 1 µM (A549 [2]) | inhibition of growth at 10 µM (MCF7 [3]) | inhibition of growth at 1 µM (MCF7 [4]) | further results |
| --- | --- | --- | --- | --- | --- | --- |
| COc1ccc(Nc2ccc(C(=O)C(Cl)Cl)cc2[N+](=O)[O-])cc1 | 55.7% | 97.7% | 45% | 95.9% | 29.2% |  |
| COc1cccc2c1C(=O)c1c(O)c3c(c(O)c1C2=O)C[C@@](O)(C(=O)CO)C[C@@H]3O[C@H]1C[C@H](N)[C@H](O)[C@H](C)O1 [DOXORUBICIN] |  | 98.5% | 81.2% | 97.5% | 59.8% |  |
| O=C(c1ccc(N2CCNCC2)c([N+](=O)[O-])c1)C(Cl)Cl | 48.6% | 93.1% | 22.6% | 57% |  | growth inhibition (GI) (MCF7 [4]): inactive |
| O=C(c1ccc(Nc2ccc(F)cc2)c([N+](=O)[O-])c1)C(Cl)Cl | 50.1% | 98.9% | 23.2% | 97.8% | 17.9% |  |
| CCOc1ccc(Nc2ccc(C(=O)C(Cl)Cl)cc2[N+](=O)[O-])cc1 | 68.7% | 97.4% | 52.9% | 93.8% | 18.8% |  |
| O=C([O-])C(Cl)Cl.[Na+] [SODIUM DICHLOROACETATE] |  |  |  |  |  | pIC50 (HCT-116): 2.01; pIC50 (PC-3): 1.80; pIC50 (MCF7 [5]): 1.87; pIC50 (A549 [6]): 1.71; pIC50 (SH-SY5Y): 1.76; pIC50 (A-375): 1.70; pIC50 (L02): 1.66 |
| O=C(c1ccc(-c2ccc(OC(F)(F)F)cc2)c([N+](=O)[O-])c1)C(Cl)Cl | 21.4% | 93.6% | 36.3% | 97.8% | 24.7% |  |
| CC(C)c1ccc(Sc2ccc(C(=O)C(Cl)Cl)cc2[N+](=O)[O-])cc1 | 19.5% | 76.3% | 12.9% | 79.8% | 18.9% |  |
| CN(C)C(=O)c1ccc(S(=O)(=O)c2ccc(NC(=O)[C@@](C)(O)C(F)(F)F)c(Cl)c2)cc1 | 98.7% |  |  |  |  | IC50 (HCT-116; hct-116): Not Active; IC50 (PC-3; pc-3): Not Active; IC50 (MCF7 [5]; mcf7): Not Active; IC50 (A549 [6]; a549): Not Active; growth inhibition (GI) (A549 [1]): inactive; IC50 (SH-SY5Y; sh-sy5y): Not Active; pEC50 [7]: 7.28; IC50 (A-375; a-375): Not Active; growth inhibition (GI) (A549 [2]): inactive; growth inhibition (GI) (MCF7 [3]): inactive; IC50 (L02; l02): Not Active; growth inhibition (GI) (MCF7 [4]): inactive |
| CC(C)(O)c1ccc(Nc2ccc(C(=O)C(Cl)Cl)cc2[N+](=O)[O-])cc1 | 48.8% | 96.3% | 37.9% | 92.8% | 33.9% | pIC50 (HCT-116): 5.82; pIC50 (PC-3): 5.63; pIC50 (MCF7 [5]): 5.53; pIC50 (A549 [6]): 5.51; pIC50 (SH-SY5Y): 5.64; pEC50 [7]: 5.83; pIC50 (A-375): 5.74; pIC50 (L02): 5.11 |
| COc1ccc(Nc2ccc(C(=O)C(Cl)Cl)cc2[N+](=O)[O-])cc1OC | 66.4% | 96.6% | 40.5% | 90.5% | 24.2% |  |
| CC(C)c1ccc(Oc2ccc(C(=O)C(Cl)Cl)cc2[N+](=O)[O-])cc1 | 39.4% | 90.7% | 12.5% | 85.7% | 28.7% |  |
| CC(C)c1ccc(Nc2ccc(C(=O)C(Cl)Cl)cc2[N+](=O)[O-])cc1 | 80% | 97% | 75.2% | 94% | 38.6% | pIC50 (HCT-116): 6.15; pIC50 (PC-3): 6.42; pIC50 (MCF7 [5]): 5.92; pIC50 (A549 [6]): 6.48; pIC50 (SH-SY5Y): 6.00; pEC50 [7]: 6.47; pIC50 (A-375): 6.05; pIC50 (L02): 5.82 |
| Cc1ccc(Nc2ccc(C(=O)C(Cl)Cl)cc2[N+](=O)[O-])cc1 | 64.4% | 97.3% | 48.1% | 88.9% | 12.1% |  |
| CN(C)c1ccc(Nc2ccc(C(=O)C(Cl)Cl)cc2[N+](=O)[O-])cc1 | 88.2% | 98.6% | 75% | 93.2% | 31.6% |  |
| CC(C)(C)c1ccc(Nc2ccc(C(=O)C(Cl)Cl)cc2[N+](=O)[O-])cc1 | 65.8% | 93.2% | 48.8% | 96.4% | 41.2% | pIC50 (HCT-116): 6.30; pIC50 (PC-3): 6.33; pIC50 (MCF7 [5]): 5.72; pIC50 (A549 [6]): 5.92; pIC50 (SH-SY5Y): 5.96; pEC50 [7]: 6.26; pIC50 (A-375): 6.05; pIC50 (L02): 5.23 |

Continued, in another order:

| inhibition (Homo sapiens) | Compound | inhibition of growth at 10 µM (A549 [1]) | inhibition of growth at 1 µM (A549 [2]) | inhibition of growth at 10 µM (MCF7 [3]) | inhibition of growth at 1 µM (MCF7 [4]) | further results |
| --- | --- | --- | --- | --- | --- | --- |
| 12.1% | O=C(c1ccc(-c2ccc(F)cc2)c([N+](=O)[O-])c1)C(Cl)Cl | 95.3% | 44.7% | 91.6% | 30.8% |  |
| 5.9% | Cc1ccc(-c2ccc(C(=O)C(Cl)Cl)cc2[N+](=O)[O-])cc1 | 96% | 13.8% | 89.1% | 26.4% |  |
| 17.5% | O=C(c1ccc(NC2CC2)c([N+](=O)[O-])c1)C(Cl)Cl | 95.7% | 21.6% | 96% | 25.7% |  |
| 17.4% | O=C(c1ccc(-n2cncn2)c([N+](=O)[O-])c1)C(Cl)Cl | 58.9% |  | 11.9% |  | growth inhibition (GI) (A549 [2]): inactive; growth inhibition (GI) (MCF7 [4]): inactive |
| 25.6% | O=C(c1ccc(-c2ccccc2)c([N+](=O)[O-])c1)C(Cl)Cl | 92.6% | 8.9% | 56.2% | 15.8% |  |
| 32.4% | O=C(c1ccc(N2CCCC2)c([N+](=O)[O-])c1)C(Cl)Cl | 97.3% | 30.6% | 94.6% | 23% |  |
| 26.5% | O=C(c1ccc(-c2ccsc2)c([N+](=O)[O-])c1)C(Cl)Cl | 94.4% | 14.4% | 43.5% | 7.5% |  |
| 8.1% | O=C(c1ccc(-n2ccnc2[N+](=O)[O-])c([N+](=O)[O-])c1)C(Cl)Cl | 80.9% |  | 21.4% |  | growth inhibition (GI) (A549 [2]): inactive; growth inhibition (GI) (MCF7 [4]): inactive |
| 36.9% | O=C(c1ccc(N2CCOCC2)c([N+](=O)[O-])c1)C(Cl)Cl | 95.6% | 10.1% | 90.4% | 18.9% |  |
| 17.3% | O=C(c1ccc(C2CC2)c([N+](=O)[O-])c1)C(Cl)Cl | 95.9% | 40.1% | 87.8% | 31.3% |  |
| 40.2% | O=C(c1ccc(N2CCCCC2)c([N+](=O)[O-])c1)C(Cl)Cl | 97.1% | 38.9% | 95.8% | 22.4% |  |
| 20.5% | O=C(c1ccc(-n2ccnc2)c([N+](=O)[O-])c1)C(Cl)Cl | 96.6% | 30.5% | 90.5% | 24.2% |  |
| 60.7% | O=C(c1ccc(Nc2ccccc2)c([N+](=O)[O-])c1)C(Cl)Cl | 97.4% | 46.1% | 97.1% | 26.3% |  |

— ChEMBL document CHEMBL4732185, “Synthesis, biological evaluation and structure-activity relationship of novel dichloroacetophenones targeting pyruvate dehydrogenase kinases with potent anticancer activity” (Eur J Med Chem, 2021)
